# Source: PubChem
# BB579 growth dn: chemicals that inhibit yeast BB579 growth in restrictive medium (lifespan-shortening candidates) | S. cerevisiae BB579 growth, OD615, 48 h | inhibition, % at 10 µM | 140,000 compounds, 0.51% hits | AID 804;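 active means inhibition above a set limit, 3 SD over the mean compound inhibition, cut at about 44% in these data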
#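 Assay system – yeast BB579 (DeaD) · Dosing – single compound dose of 10 µM, 0.25% DMSO final · Detection – OD615 turbidity measurement · Buffer or medium – CSMM-D restrictive synthetic medium containing dextrose (glucose) · Benchmarks – positive control amphotericin B 10 µg/mL · Incubation – 48 h exposure, 30 °C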
# p47phox inh: inhibitors of human p47phox binding; P14598; inhibition, % at 24.7 µM; 220,000 compounds, 0.53% hits; p47phox/p22phox peptide binding, fluorescence polarization, 2 h;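 active means inhibition above about 30%, limit read from the data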;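 further: 0% = p47phox with labelled peptide and 100% = labelled peptide alone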
# Target sequence (P14598 whole entry, looked up): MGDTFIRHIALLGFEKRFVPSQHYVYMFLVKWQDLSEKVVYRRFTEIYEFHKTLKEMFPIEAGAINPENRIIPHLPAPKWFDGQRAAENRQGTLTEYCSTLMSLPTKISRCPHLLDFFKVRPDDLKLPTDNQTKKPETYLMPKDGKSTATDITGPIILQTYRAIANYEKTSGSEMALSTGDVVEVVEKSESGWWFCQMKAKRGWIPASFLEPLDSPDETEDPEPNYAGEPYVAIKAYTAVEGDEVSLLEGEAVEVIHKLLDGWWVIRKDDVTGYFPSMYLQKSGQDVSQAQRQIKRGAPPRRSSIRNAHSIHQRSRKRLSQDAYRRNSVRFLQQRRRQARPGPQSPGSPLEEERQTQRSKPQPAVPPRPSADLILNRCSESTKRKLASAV
# RBBP9 inhibitor: inhibitors of human serine hydrolase RBBP9; 220,000 compounds, 0.2% hits; inhibition, % at 7.94 µM; recombinant RBBP9, FP-Rh probe fluorescence polarization; O75884;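 active means inhibition above the campaign mean of all tested compounds plus 3 SD, cut at about 14% in these data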;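 further: plate controls were DMSO wells with RBBP9 for no effect and wells lacking RBBP9 protein for full effect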
# Target sequence (O75884 whole entry, looked up): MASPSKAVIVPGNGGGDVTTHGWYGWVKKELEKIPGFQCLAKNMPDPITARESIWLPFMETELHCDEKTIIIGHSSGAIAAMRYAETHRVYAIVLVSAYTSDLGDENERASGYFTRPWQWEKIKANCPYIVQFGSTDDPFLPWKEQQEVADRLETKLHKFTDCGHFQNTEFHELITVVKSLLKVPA
#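 Test system: recombinant human RBBP9; Timing: 30 min then 45 min, 25 °C; Detection: fluorescence polarization; Control set: RBBP9 with DMSO as uninhibited control, no-protein wells as full inhibition; Compound dosing: one concentration, 7.94 µM nominal, 0.794% DMSO; Probe or stimulus: FP-Rh activity-based probe, 375 nM before mixing.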
# sdo1 growth: sdo1-depleted yeast growth rescue | 140,000 compounds, 0.21% hits | AID 817 | z-score at 10 µM | S. cerevisiae sdo1-depleted JHY4D growth rescue, OD600 30 h; hits give high values; pdr5 snq2 efflux-pump mutant strain;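 active means z-score above 3 at both the 24 hr and the 30 hr optical density reads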;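 further: z-score against mean and SD of all compound wells on the same plate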
# TbHK1 inh: blocks Trypanosoma brucei hexokinase 1 activity; recombinant TbHK1, G6PDH-coupled NADH A340; inhibition, % at 10 µM; 220,000 compounds, 0.11% hits; AID 1430;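 active means inhibition of 50% or more in the single-dose primary screen; inactive means inhibition below 50%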
# Yeast life ext: extends the lifespan of yeast. S. cerevisiae growth with nicotinamide, OD615; deaD strain in restrictive glucose medium. inhibition of the nicotinamide effect, % at 10 µM. 130,000 compounds, 0.68% hits;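 active means inhibition above a set limit, placed 3 SD over the median of all compounds, cut at about 26% in these data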;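 further: 0% = nicotinamide-treated wells and 100% = cells grown without nicotinamide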
#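 Assay system: DeaD-strain S. cerevisiae. Medium: CSMM-D glucose medium, restrictive. Reagent: nicotinamide, 1.5 mM, co-present with compound. Compound: 10 µM single point, 0.25% DMSO. Schedule: culture preincubation 4 h, compound exposure 48 h, both 30 °C. Detection: absorbance at 615 nm.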
# sdo1 rescue conf: SDO1-depleted yeast growth rescue confirmation | S. cerevisiae JHY4D (SDO1-depleted) growth rescue, OD600, 30 h; hits give high values; efflux-deficient strain, SNQ2 and PDR5 mutated | AID 949 | 440 compounds, 44% hits | shares compounds with sdo1 growth | OD recovery (no concentration beside the values);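 active means yeast growth recovered at 30 hours, either rising with dose fitted slope above 0.001 or with average optical density gain above 0.07, some results past the limit were not filed as active; inactive means growth falling with dose or no effect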;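 further: gain in OD600 from 0 h to 30 h averaged across all seven doses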
# * = called active by the depositor; x = not tested or not shown. Sampled rows, rich in hits. Any-hit rate of the full collection: about 1.6%.
SMILES,BB579 growth dn,p47phox inh,RBBP9 inhibitor,sdo1 growth,TbHK1 inh,Yeast life ext,others
O=C(Nc1nc(-c2ccccc2)cs1)C1COc2ccccc2O1 (stereo not drawn),-14,-5,-4,-1.8,2,-15,
CCCCC(C(=O)O)C(C)CC(=O)NNC(=O)c1ccco1 (stereo not drawn),x,1,1,x,0,x,
CCOC(=O)c1nsnc1NCCSC(=N)N,-19,-4,-5,6.2*,-23,4,sdo1 rescue conf=0.094*
Cn1c(=O)c2[nH]c(CNCc3ccccc3Cl)nc2n(C)c1=O,-13,-4,-14,1.4,6,-8,sdo1 rescue conf=0.069
Cc1nn(-c2ccccc2)c(C)c1NC(=O)c1cccs1,-3,1,-8,3.3*,2,-8,sdo1 rescue conf=0.065*
Cc1ccc(C)c(N(C(=O)Cn2nnc(-c3cccs3)n2)C(C(=O)NC2CCCC2)c2ccncc2)c1 (stereo not drawn),-60,0,-6,0.52,-9,3,
Cc1onc(-c2ccccc2)c1C(=O)NCC(O)c1ccccc1 (stereo not drawn),x,-17,-8,x,-9,x,
COc1ccc(OC)c(-c2c3cc(O)c(=O)cc-3oc3cc(O)c(O)cc23)c1,63*,-246,-17,5.7*,23,0,sdo1 rescue conf=0.063
O=C(Oc1ccc(C(=S)N2CCCCC2)cc1)c1ccccc1,x,5,2,x,-7,x,
CC1(C)Cc2c(sc(NC(=O)COc3cccc4ccccc34)c2C#N)C(C)(C)N1,x,51*,-8,x,-25,x,
O=C(CNc1n[nH]c(=O)[nH]c1=O)N/N=C/C1CC=CCC1 (stereo not drawn),x,-5,-11,x,-12,x,
Cc1nn(-c2ccccc2)c(C)c1C(=O)OCC(=O)N1c2ccccc2NC(=O)C1(C)C,-9,-4,-4,14*,-5,-4,sdo1 rescue conf=0.051
O=C(CCN1CCC(c2ccc(Cl)s2)=N1)c1ccc(Cl)s1,x,-2,0,x,-9,x,
Cn1nc(OC(=O)Nc2cccc(Cl)c2)cc1C(F)(F)F,-42,-12,-4,-1.1,-7,-11,
CCOCCOC(=O)C(C)Oc1ccc(Oc2ncc(Cl)cc2Cl)cc1 (stereo not drawn),-8,-1,-1,6.9*,2,0,sdo1 rescue conf=0.11*
O=C(Nc1ccccc1)N(O)c1ccc(Cl)cc1,-11,-13,-1,3.3*,11,-12,sdo1 rescue conf=0.081*
FC(F)(F)c1ccc(N2CCOCC2)c(NC2=NCCCCC2)c1,-26,9,-6,-0.63,2,-4,
CC(C)c1ccc(/C=N/NC(=O)c2c(Cl)cnn2C)cc1,-13,1,-3,5.1*,-1,-6,sdo1 rescue conf=0.091*
COc1ccc(NC(=O)CSc2nccc(C)n2)cc1,-29,3,-2,1.9,-1,-20,sdo1 rescue conf=0.036
CCOC(=O)c1sc(=S)n(-c2ccccc2)c1N,-2,4,-5,4*,-17,x,sdo1 rescue conf=0.056
CCOC(=O)c1c(NC(=O)C[n+]2ccc(Cc3ccccc3)cc2)sc(C)c1C,x,-16,-4,x,4,x,
CCCCCCCN1C2=NCCCN2c2ccccc21,x,-5,-5,x,10,x,
COc1ccc(NC(=O)c2cc(-c3ccc(OC)c(OC)c3)on2)cc1OC,-38,-12,-1,1.8,-9,-12,sdo1 rescue conf=0.068
COCCN=c1scc(-c2ccco2)n1/N=C/c1ccc(O)c(O)c1O,x,-2,24*,x,3,x,
CC(=O)c1ccc(N2CCN(C(=S)NCCCN(C)C)CC2)cc1,x,-16,-3,x,-37,x,
SMILES,BB579 growth dn,p47phox inh,RBBP9 inhibitor,sdo1 growth,TbHK1 inh,Yeast life ext,others
CCOC(=O)c1sc2nc3n(c(=O)c2c1C)CCC(C)CC3 (stereo not drawn),-14,-9,-8,4*,-1,-18,sdo1 rescue conf=0.065
COc1ccc(-c2nc3ccccc3o2)cc1NC(=O)c1ccc(Br)o1,-43,-116,-2,2.1,11,-1,sdo1 rescue conf=0.064*
CC(=O)c1ccc(NC(=S)Nc2cccc(Cl)c2C)cc1,x,-30,-3,x,0,x,
COc1ccc(C(=O)N2CCSC2=S)cc1OC,-24,-6,2,1.1,-6,26,
CC1=C(C)CC(C(=O)NCc2ccc3c(c2)OCO3)C(C(=O)O)C1 (stereo not drawn),-27,-4,8,2.3,-6,4,sdo1 rescue conf=0.075*
COc1ccc(/C=N/NC(=S)NC2CCS(=O)(=O)C2)cc1 (stereo not drawn),-20,8,3,11*,-34,-1,sdo1 rescue conf=0.062
COC(=O)c1cnn(-c2nc(OC)cc(OC)n2)c1C,-5,3,-8,1.6,-2,-5,
COCCN(C(=O)C1CCC1)c1nnc(-c2cccnc2)s1,6,0,6,0.19,-2,-23,
c1ccc(-c2nccc(-c3ccc(-n4cnc5ccccc54)cc3)n2)cc1,-17,46*,-12,-1.8,16,-12,
Cc1cc(O)c(-c2cc(C(=O)Nc3ccc(S(=O)(=O)N4CCOCC4)cc3)[nH]n2)cc1C,-98,-30,-2,1.6,-7,3,sdo1 rescue conf=0.091*
Cc1onc(-c2ccccc2)c1C(=O)NC(=S)NNC(=O)c1cc(-c2ccc(F)cc2)n[nH]1,x,-9,-11,x,-24,x,
Cc1ccc(/C(O)=C2\C(=O)C(=O)N(CC(C)O)C2c2cccc(F)c2)cc1 (stereo not drawn),-40,0,-9,2.6,-18,-10,sdo1 rescue conf=0.065
CCn1c(N)c(C(=O)NCc2ccc3c(c2)OCO3)sc1=S,-19,-15,-9,2.2,-26,-2,sdo1 rescue conf=0.059
COC(=O)C1CCN(C(=O)CCCOc2ccccc2)CC1,6,-8,-6,1.8,-2,-9,sdo1 rescue conf=0.044
COCC(=O)Nc1ccc(S(=O)(=O)Nc2ccccn2)cc1,x,-1,-7,x,-1,x,
Cc1ccc(CO/N=C\Cc2snc(Sc3ncc(C(F)(F)F)cc3Cl)c2C#N)cc1,-77,-49,4,3.7*,9,1,sdo1 rescue conf=0.049
CCC(C)Sc1nc2c(c(=O)[nH]1)C(c1cccs1)C1=C(CCCC1=O)N2 (stereo not drawn),x,-31,-1,x,-2,x,
COc1ccc(OC)c(C2=NOC(C(=O)NCc3ccco3)C2)c1 (stereo not drawn),-55,-12,2,7.6*,-6,-14,sdo1 rescue conf=0.036
COCCNC(=O)C(=O)NCC1OCCN1C(=O)c1ccc(Cl)cc1 (stereo not drawn),5,5,-3,11*,2,12,sdo1 rescue conf=0.037
C#CCOCCOCCOCCNc1nc(N2CCN(C(=O)[C@H](CCCCN)n3cc([C@@H](N)CC(C)C)nn3)CC2)nc(N2CCN(C(=O)[C@H](Cc3cc4ccccc4[nH]3)n3cc([C@@H](N)Cc4ccc(O)cc4)nn3)CC2)n1,x,x,-3,x,-1,x,
COc1ccccc1CNc1nc(-c2cc(C)n(C)c2C)cs1,x,46*,-5,x,0,x,
